Experimental data as given in ChEMBL document CHEMBL1121452, “8-Chloro-1-methyl-6-phenyl-4H-s-triazolo[4,3-a][1,4]benzodiazepines with substituents at C-4” (1980).

Legend:
Type in all cases: functional
Mus musculus [1] = organism: Mus musculus; assay: Evaluated for the antagonism of nicotine induced death (D) in CF1 mice
Summary of the method: (§1)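 Compounds dissolved or suspended in 0.25% aqueous methylcellulose and given ip to mice in groups of four or six per dose, at several dose levels spaced 0.3 log units apart. Scoring follows previously described procedures. ED50 values in mg/kg were calculated by the Spearman-Karber method.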

Mus musculus [2] = organism: Mus musculus; assay: Evaluated for the pentylene induced clonic convulsions (P) in CF1 mice; summary of the method: as §1
Mus musculus [3] = organism: Mus musculus; assay: Evaluated for antagonistic activity on nicotine-induced tonic-extensor convulsions (TE) in CF1 mice; summary of the method: as §1
Mus musculus [4] = organism: Mus musculus; assay: Loss of righting reflex (LORR) was evaluated in CF1 mice; summary of the method: as §1
Mus musculus [5] = organism: Mus musculus; assay: Loss of traction (TR) was evaluated in CF1 mice; summary of the method: as §1
Mus musculus [6] = organism: Mus musculus; assay: Loss of righting reflex (LORR) was evaluated in mice; summary of the method: as §1
Mus musculus [7] = organism: Mus musculus; assay: Loss of traction (TR) was evaluated in mice; summary of the method: as §1

Row | Compound | ED50 (Mus musculus [1]) [mg/kg] | ED50 (Mus musculus [2]) [mg/kg] | ED50 (Mus musculus [3]) [mg/kg] | ED50 (Mus musculus [4]) [mg/kg] | ED50 (Mus musculus [5]) [mg/kg] | ED50 (Mus musculus [6]) [mg/kg] | ED50 (Mus musculus [7]) [mg/kg]
1 | CCOC(=O)CC1(C(=O)OCC)N=C(c2ccccc2)c2cc(Cl)ccc2-n2c(C)nnc21 (centres undefined) | > 200 | > 50 | > 200 | > 200 | > 200 | – | –
2 | Cc1nnc2n1-c1ccc(Cl)cc1C1(c3ccccc3)ON1C2 (centres undefined) | 0.12 | 0.2 | 0.12 | > 25 | 2.5 | – | –
3 | Cc1nnc2n1-c1ccc(Cl)cc1C(c1ccccc1)=NC2N (centres undefined) | 0.63 | 3.5 | 0.36 | – | 18 | > 100 | –
4 | Cc1nnc2n1-c1ccc(Cl)cc1C(c1ccccc1)N=C2N (centres undefined) | 40 | > 100 | 40 | > 200 | > 200 | – | –
5 | Cc1nnc2n1-c1ccc(Cl)cc1C(c1ccccc1)=NC2CC(=O)O (centres undefined) | 0.9 | 5 | 0.9 | – | 13 | > 200 | –
6 | CCOC(=O)C1(N)N=C(c2ccccc2)c2cc(Cl)ccc2-n2c(C)nnc21 (centres undefined) | 4.5 | 32 | 3.1 | > 200 | 159 | – | –
7 | Cc1nnc2n1-c1ccc(Cl)cc1C(c1ccccc1)=NC2O (centres undefined) [4-HYDROXY-ALPRAZOLAM] | 4 | 8.9 | 4 | > 50 | 23 | – | –
8 | Cc1nnc2n1-c1ccc(Cl)cc1C(c1ccccc1)=NC2C (centres undefined) | 0.056 | 0.1 | 0.056 | – | 1.8 | > 200 | –
9 | CCOC(=O)C1N=C(c2ccccc2)c2cc(Cl)ccc2-n2c(C)nnc21 (centres undefined) | 45 | > 100 | 50 | – | > 100 | > 100 | –
10 | Cc1nnc2n1-c1ccc(Cl)cc1C(c1ccccc1)NC2=O (centres undefined) | – | > 25 | > 100 | > 100 | > 100 | – | –
11 | CCOC(=O)C1(C)N=C(c2ccccc2)c2cc(Cl)ccc2-n2c(C)nnc21 (centres undefined) | 18 | 40 | 16 | > 200 | 112 | – | –
12 | Cc1nnc2n1-c1ccc(Cl)cc1C(c1ccccc1)=NC2 [ALPRAZOLAM] | 0.02 | 0.2 | 0.02 | > 100 | – | – | 0.6
13 | CC(=O)OC1N=C(c2ccccc2)c2cc(Cl)ccc2-n2c(C)nnc21 (centres undefined) | 1 | 8.9 | 1 | > 200 | 18 | – | –
14 | Cc1nnc2n1-c1ccc(Cl)cc1C(c1ccccc1)=[N+]([O-])C2 | 0.2 | 1.8 | 0.2 | > 200 | 10 | – | –
